# Bioassay records as filed in PubChem.
# Shown are actives, neighbours in structure and some others; about 3.1% of the full set was active somewhere.
# KCNQ1 inh: human KCNQ1 channel inhibition | AID 2642 | 1.3% of 310,000 active | CHO-K1 KCNQ1, FluxOR thallium flux fluorescence; active compounds read high | B-score at 10 µM | P51787;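 active = compounds whose thallium flux B-score, printed positive for inhibition, exceeds three library SD while starting fluorescence stays within three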;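 note: channel opened by potassium depolarization with thallium stimulus after 20 min compound exposure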
# KCNQ1 pot: potentiates or activates the human KCNQ1 potassium channel; AID 2648; B-score at 10 µM; 0.35% of 310,000 active; CHO-K1 KCNQ1, thallium flux FluxOR fluorescence; active compounds read high;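 active = fluorescence ratio B-score, a plate-corrected score, at least three library SD, with initial intensity B-score within 5 SD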
#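 Medium – assay buffer, equal DMSO in all wells · Material – CHO-K1 cell line with stable KCNQ1 potassium channel expression · Signal – kinetic FluxOR thallium fluorescence, 10-s 1-Hz baseline, 110-s post-stimulus read · Compound – single concentration per compound, DMSO matched to controls · Schedule – 37 °C overnight plating, 90-min dark dye load, 20-min compound pretreatment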
# hERG protect: hERG (human) protection from proarrhythmic block. 0.51% of 310,000 active. CHO-hERG, FluxOR thallium flux, dofetilide IC70 present. activation (rescue from dofetilide block), less the hit threshold, % at 10 µM. Q12809;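 active = activation above the mean of controls blocked by dofetilide plus 5 SD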;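 note: thallium influx through hERG after potassium depolarization seen as dye fluorescence rise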
# KCNK3 block: human KCNK3 channel inhibition, primary screen; 0.84% of 340,000 active; B-score at 10 µM; CHO-KCNK3 thallium flux, FluxOR fluorescence; active compounds read low;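 active = B-score under library mean minus 4 SD, starting fluorescence ratio at most library mean plus 5 SD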;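 note: more negative B-score means stronger inhibition of thallium flux through KCNK3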
# KCNK9 inh: inhibitors of human KCNK9 two-pore domain potassium channel | HEK293 KCNK9, FluxOR thallium flux fluorescence; active compounds read low | B-score at 10 µM | 1.2% of 310,000 active | AID 488922;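 active = ratio B-score over 3 SD below the library mean, with starting fluorescence within 5 SD of its mean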;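 note: negative B-score means less thallium flux so channel inhibition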
# Starred values were filed as active, the others as inactive; i = inactive; . = no result given.
SMILES,KCNQ1 inh,KCNQ1 pot,hERG protect,KCNK3 block,KCNK9 inh
Cc1ccc(NC(=O)c2oc3ccccc3c2COC(C)C)cc1S(=O)(=O)N1CCOCC1,.,.,.,-9.37*,.
Clc1ccc(-c2csc(N3CCc4ccccc4C3)n2)cc1,i,10*,-6.9,i,i
Cc1cc(OCC(=O)NNC(=S)NC(=O)c2cccs2)ccc1Cl,i,15*,-19.9,i,i
COc1ccc(C(C(=O)NC2CCCCC2)N(Cc2ccco2)C(=O)c2snc(C(N)=O)c2N)cc1 (stereo not drawn),9*,i,-12.1,i,i
Cc1cccc(C(=O)NCC(=O)N2CCN(c3ccccn3)CC2)c1,.,.,.,i,.
O=C(NC(Cc1ccccc1)C(=O)O)/C(=C\c1ccccc1)NC(=O)c1ccc(Br)o1 (stereo not drawn),i,i,-6.3,i,i
O=C(NC(=S)Nc1cc([N+](=O)[O-])ccc1O)c1ccc2c(c1)OCO2,6*,i,-11.6,i,i
Cn1c(SCc2c(Cl)cccc2Cl)nc(C(F)(F)F)cc1=O,i,i,-5.0,i,-6.67*
O=C(N/N=C/c1cc([N+](=O)[O-])ccc1O)c1cc(-c2ccccc2)nc2ccccc12,7*,i,-6.5,i,i
COc1ccc(C(=O)N2CCC(c3ccccc3)CC2)c(OC)c1OC,i,i,5.9*,i,i
O=C(O)C/C(=C\c1cc(Br)cs1)c1nc2ccccc2o1,i,i,6.1*,i,i
O=C(NCCCN1CCOCC1)NC12CC3CC(CC(C3)C1)C2,6*,i,-6.6,i,i
COc1ccccc1NC(=O)c1ccc2c(c1)CCN2S(C)(=O)=O,i,i,-4.9,i,i
CC(=O)Nc1ccc(OC(=O)c2ccc(Br)c([N+](=O)[O-])c2)cc1,7*,i,-25.1,i,i
COc1ccccc1NC(=O)Cc1nnc(SCC(=O)NC2=NCCS2)n1C,i,i,-5.9,i,i
CC1(C)Cc2c(cnn2-c2ccc(F)cc2)C(NC(=O)C(C)(C)O)C1 (stereo not drawn),i,i,-7.0,i,i
Cn1c2ccsc2c2ncn(Cc3ccccc3F)c(=O)c21,.,.,.,i,.
N=C1/C(=C\c2ccc(-c3cccc(Cl)c3)o2)C(=O)N=C2SC=C(c3ccccc3)N12,i,8*,-4.9,i,i
O=C(c1ccccc1Cl)N1CCN(Cc2ccc3c(c2)OCO3)CC1,i,i,-7.5,i,-7.01*
CCOCC(=O)OCC(=O)Nc1cc(OC)c([N+](=O)[O-])cc1C,i,i,4.9*,i,i
O=C(O)C1(Cc2nc3ccccc3[nH]2)CCCC1,i,i,-6.6,i,i
CCCn1c(SCC(=O)Nc2cc(C)on2)n[nH]c1=O,.,.,.,i,.
O=C(C[C@@H]1C/C=C\C[C@@H](Cc2ccc(F)cc2)C(=O)OC[C@@H](Cc2ccccc2)NC1=O)N[C@H](CO)Cc1ccccc1,.,.,.,i,.
CCOCCCn1c(SCC(=O)Nc2cc(C(C)(C)C)nn2-c2ccccc2)nc2ccccc2c1=O,i,i,-6.5,i,-7.26*
O=C1NC(=O)/C(=C\c2ccccc2OCc2ccccc2)S1,i,i,-8.4,i,i
CC1C/C(=N/Nc2ccc([N+](=O)[O-])cc2[N+](=O)[O-])CC(C)(C)C1 (stereo not drawn),7*,i,-8.1,i,i
COc1ccc(C2CC(=O)N3CN(Cc4ccco4)CSC3=C2C#N)cc1 (stereo not drawn),i,i,-4.1,i,i
COc1ccc(-c2ccc3c(c2)C2CC3CCN2Cc2ccc(OC(F)(F)F)cc2)cc1 (stereo not drawn),.,.,.,i,.
Cc1cc(=O)[nH]c(SCC(=O)N2CCC(Cc3ccccc3)CC2)n1,i,i,-4.5,i,i
Cc1ccc(C(=O)NC2CCCc3c2cnn3-c2ccc(F)cc2F)cn1 (stereo not drawn),i,i,-14.0,i,i
